The series relates to MS2 coat protein. The series can be described thus: apparent Kd, MS2 coat protein; higher = weaker binding; RNA-MaP array; theophylline 2 mM where present. Summed up: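 Green signal from SNAP-549-labelled MS2 coat protein was normalised to red-channel RNA signal and to the median Fmax of control clusters. The protein was titrated from 0.7 or 1.5 nM, doubling to 3 µM, without and then with constant ligand, over designs transcribed by stalled E. coli RNA polymerase on Illumina sequencing-chip clusters, in 100 mM Tris-HCl pH 7.5, 80 mM KCl, 4 mM MgCl2, BSA, DTT, yeast tRNA and Tween-20. The apparent Kd is the median of filtered per-cluster binding-curve fits.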

Where [1] appears, read: designed as: OFF switch for theophylline, no ligand.
Where [2] appears, read: ligand present: theophylline, designed as: OFF switch for theophylline.
[3] abbreviates: designed as: ON switch for theophylline, no ligand.
Where [4] appears, read: ligand present: theophylline, designed as: ON switch for theophylline.

As usually defined, the apparent Kd is the concentration giving half-maximal binding under the conditions of the assay.

As to “AGCGUAUAGACGGAUACCAGCGCCAAUUAACAUGAGGAUCACCCAUGUAGUGUGGGUGGACGCCCUUGGCAGCCGAGUAUAGGUA”, the “apparent Kd” value reads like this: under setting [1], 97.8 nM; under setting [2], 284 nM.

As for “GCUUGGGUGGCACAGCCCUGGCAGUGCGAUACCAGCACGGUAACGUGCCCUUGGCAGCGCACAUGAGGAUCACCCAUGUGGUGCG”, the “apparent Kd” value turned out to be 69.5 nM under setting [1] and 345 nM under setting [2].

As to “UGACAUUGCUCAGAUACCAGACAUGAGGAUCACCCAUGUACCGAGGUACCCGAAAGGAAUGUCCCUUGGCAGCUGAGCAAUGUCU”, the “apparent Kd” value amounted to 10.9 nM under setting [1] and 152 nM under setting [2].

“UCUUUCUAUAGUGAUACCAGACGUACAUGAGGAUCACCCAUGUUACAUUCUUGGUUAAAAGUCCCUUGGCAGCACGAUUUGUUCG”: the “apparent Kd” value is, setting by setting: under setting [1], 9.51 nM; under setting [2], 10.2 nM.

On to “UUUGCACAUGAGGAUCACCCAUGUACAGAUACCAGCCUCAUCUACGGCCCUUGGCAGCUGAGAUAAUGGUGACGUGAUGGGCUUU”, for which the “apparent Kd” value runs as follows: under setting [1], 14 nM; under setting [2], 26.3 nM.

“UGACAUUGCUGCGAUACCAGACAUGAGGAUCACCCAUGUACCAAGGUAAAGAAAUAACGUGUCCCUUGGCAGCGCAGCAAUGUCU”: the “apparent Kd” value runs as follows: under setting [1], 9.91 nM; under setting [2], 91.1 nM.

Regarding “CCUCAUGUGUAUCACCACAUGAGUGGUGAUACCAGCAUCGAAAGAUGCCCUUGGCAGCACCAACAUGAGGAUCACCCAUGUAAUA”, the “apparent Kd” value worked out at 352 nM under setting [3] and 101 nM under setting [4].

Regarding “AUUAUCAUGGUCAUAUAUAUUUCGUCAGAUACCAGACUAGAUAUAGUCCCUUGGCAGCUGUUACAUGAGGAUCACCCAUGUUAUU”, the “apparent Kd” value amounted to 121 nM under setting [1] and 44.5 nM under setting [2].

As to “CUUAUAGUAACUGAUACCAGUGUACUGACAUGAGGAUCACCCAUGUUGGGUUUUGUUGUACACCCUUGGCAGCAGAAUCUAUAAG”, the “apparent Kd” value amounted to 69.5 nM under setting [1] and 86.6 nM under setting [2].

As to “UGAUCCUACAGAGAUACCAGUGCCACUGAGUGACCAGACACAUGAGGAUCACCCAUGUAACACCCUUGGCAGCUCAACUAGAGGG”, the “apparent Kd” value by setting is: under setting [3], 20.4 nM; under setting [4], 69.7 nM.

With “UAUAGUGUGAUGGAUACCAGCAGAGAAAACGUUUAUCCUAACAUGAGGAUCACCCAUGUAUGCCCUUGGCAGCUGUUGUGUUAUA”, the “apparent Kd” value reads like this: under setting [1], 31.7 nM; under setting [2], 31.8 nM.

“AAUAACAUGAGGAUCACCCAUGUAAAAGAUACCAGAUGCAUGAUGAUCCCUUGGCAGCUUAAACGCGAUUGAUUACAAUCGCGAA”: the “apparent Kd” value is, setting by setting: under setting [3], 34.4 nM; under setting [4], 91.8 nM.

Consider “AGACAUGAGGAUCACCCAUGUAGCAUGGAUACCAGAUCCAGAUUUAUCCCUUGGCAGCUGUGGUAAAGUGAUGGAUUGCUCCUAG”, for which the “apparent Kd” value is, setting by setting: under setting [1], 44.3 nM; under setting [2], 55.5 nM.

With “AGCCUCAUACAUGAGGAUCACCCAUGUGAUACCAGUCAGGAAACUGACCCUUGGCAGCGCAUGAGGAUCACCCAUGUGCGAGGCA”, the “apparent Kd” value runs as follows: under setting [1], 43.5 nM; under setting [2], 192 nM.

On to “AAACGUUGCUGCGAUACCAGACAUGAGGAUCACCCAUGUACCAAGGUAAGAAAAUAACAUGUCCCUUGGCAGCGCAGCAACGAAA”, for which the “apparent Kd” value by setting is: under setting [1], 15.4 nM; under setting [2], 412 nM.

With “AUAAGUAAUGUUUCGUGUUUUAUUACAGAUACCAGACUAUACGUUGUCCCUUGGCAGCUGGAUUACAUGAGGAUCACCCAUGUUG”, the “apparent Kd” value amounted to 19.5 nM under setting [1] and 35.1 nM under setting [2].

With “UGCAUCAUAAUCAUGUAGGUGCUAGGUGAUACCAGCAUCGAAAGAUGCCCUUGGCAGCACCAACAUGAGGAUCACCCAUGUAAUA”, the “apparent Kd” value by setting is: under setting [3], 216 nM; under setting [4], 97.1 nM.

With “UAAAUAAUCUGGGUGUAGGUAAUAACAGAUACCAGCCAGAUAACUGGCCCUUGGCAGCUGAUAACAUGAGGAUCACCCAUGUAAA”, the “apparent Kd” value under setting [3] was determined as 80.5 nM and the “apparent Kd” value under setting [4] is 224 nM.

In the case of “ACUAGCGCACAUGAUACCAGCGACAUGAGGAUCACCCAUGUACGGCGUGUAUCGAAAGGUUGCCCUUGGCAGCAUGAUAGCGCUG”, the “apparent Kd” value runs as follows: under setting [1], 13.9 nM; under setting [2], 255 nM.

For the sequence “GAUGAUAUUGCAGAUACCAGACACAUGAGGAUCACCCAUGUCGCUGGGUUACUGGAUCGUGUCCCUUGGCAGCUGCGAUAUCAUC”, the “apparent Kd” value was found to be 286 nM under setting [1] and 69.4 nM under setting [2].

As to “UGACAUUGCUCAGAUACCAGACAUGAGGAUCACCCAUGUACCAAGGUAACCGAAAGGCAUGUCCCUUGGCAGCUGAGCAAUGUCU”, the “apparent Kd” value by setting is: under setting [1], 11.1 nM; under setting [2], 225 nM.

In the case of “AAGACAUGAGGAUCACCCAUGUGGAGGGAUACCAGCCUGUGUGUGGGCCCUUGGCAGCUUAAAUUUAAUUUAAUUAAAUAAAUUU”, the “apparent Kd” value by setting is: under setting [3], 34.7 nM; under setting [4], 36.1 nM.

As to “ACUCGGUGUUUGUUGCUCCGAGUGUAUGAUACCAGUUAGUUUUAUGGCCCUUGGCAGCAUAGGACAUGAGGAUCACCCAUGUGUU”, the “apparent Kd” value is, setting by setting: under setting [3], 32.6 nM; under setting [4], 45.7 nM.
